Reference: ChEMBL document CHEMBL5154824, “Design and synthesis of multifunctional microtubule targeting agents endowed with dual pro-apoptotic and anti-autophagic efficacy” (Eur J Med Chem, 2022)
Active and inactive are the calls of the source. No cut-off for these calls is given here.

How the values were obtained:
[1] = Mutagenicity in Salmonella typhimurium TA98 in absence of rat liver S9 fraction at 0.3 to 60 uM by AMES test; type: toxicity; settings: salmonella enterica subsp. enterica serovar typhimurium, s9, 60 µM; dose 0.3-60 µM
[2] = test system: HeLa; experiment: Induction of autophagy in human HeLa cells assessed as increasing number of autophagosomes at 1 to 10 uM incubated for 3 hrs with HBSS medium by immunofluorescence based laser scanning confocal microscopic analysis; type: functional, cell-based; settings: dose 1-10 µM
Summary of the method: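 HeLa cells were treated in HBSS at 1 or 10 μM, with BafA1 300 nM as reference, for 3 h. After fixation in ice-cold methanol, LC3 and LAMP1 were immunostained. Laser scanning confocal microscopy assessed autophagosome number and LC3/LAMP1 colocalisation.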

[3] = test system: SCC-4; experiment: Induction of autophagy in human SCC-4 cells assessed as decrease in UlK1 protein level at 10 uM in measured after 24 hrs by Immunoblotting analysis; type: functional, cell-based
Summary of the method: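 SCC4 cells under basal conditions were treated at 10 μM for 24 h. Autophagy-related proteins were immunoblotted, and densitometry was expressed as a ratio normalised to vehicle control.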

[4] = Induction of Pro-apoptosis in human HL-60 cells assessed as increase in apoptotic cells at 10 uM after 48 hrs by Annexin-V/PI-staining based flow cytometry; type: functional
[5] = Mutagenicity in Salmonella typhimurium TA100 in absence of rat liver S9 fraction at 0.3 to 60 uM by AMES test; type: toxicity; settings: salmonella enterica subsp. enterica serovar typhimurium, s9, 60 µM; dose 0.3-60 µM
[6] = test system: HL-60; experiment: Induction of autophagy in human HL-60 cells assessed as increase in LC3-II protein level at 10 uM measured up to 1 hr by Immunoblotting analysis; type: functional, cell-based
[7] = test system: KYSE-520 cell line; experiment: Cytotoxicity against human KYSE520 cells assessed as inhibition of cell growth measured after 48 hrs by alamar blue viability assay; type: functional, cell-based; settings: KYSE-520, 48 h
Summary of the method: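 KYSE-520 oesophageal cells were exposed to at least 8 increasing concentrations for 48 h or 72 h. Viability was read out to give IC50, as the mean ± SD of at least three independent experiments.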

[8] = test system: HeLa; experiment: Induction of cell morphological changes in human HeLa cells at 10 uM measured after 3 hrs by LysoTracker Red staining based microscopic analysis; type: functional
Summary of the method: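 Living HeLa cells were treated at 10 μM, or with BafA1 at 300 nM, for 3 h, then incubated with 75 nM LysoTracker red. Cells were imaged by spinning disc microscopy at 37 °C, 5% CO2.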

[9] = target: Nuclear factor NF-kappa-B complex (Homo sapiens) (UniProt Q00653+P19838+Q04206); experiment: Inhibition of NF-kappaB phosphorylation in human HL-60 cells at 10 uM measured after 2 hrs by Immunoblotting analysis; type: cell-based
Summary of the method: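 HL-60 cells were treated at 10 μM or with DMSO vehicle for 2 h. Phospho-NF-κB and phospho-Erk1/2 were immunoblotted and quantified by densitometry relative to β-tubulin. Data are mean ± SD (n = 2), analysed by one-way ANOVA.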

[10] = test system: SCC-4; experiment: Induction of autophagy in human SCC-4 cells assessed as increase in LC3-II to LC3-I ratio at 10 uM in absence of EBSS measured after 3 hrs by Western blot analysis; type: functional, cell-based
Summary of the method: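 SCC4 cells were pre-incubated with or without EBSS for 30 min, then given 10 μM compound, with 10 μM chloroquine as reference, for 3 h. LC3-I/II was assessed by Western blot with GAPDH loading control. The LC3-II/LC3-I ratio came from densitometry, as mean ± SEM of four experiments, with an unpaired one-tailed t-test.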

[11] = test system: Ca9-22; experiment: Cytotoxicity against human Ca9-22 cells assessed as reduction in cell viability measured after 48 hrs by alamar blue viability assay; type: functional, cell-based; settings: Ca9-22, 48 h
Summary of the method: (§1)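 Oral squamous carcinoma cells were exposed for 48 h to at least 8 increasing concentrations. Viability was read by AlamarBlue. IC50 is the concentration that halves viability, taken as the mean ± SD of at least three independent experiments.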

[12] = Metabolic stability in human liver microsomes assessed as half life by HPLC analysis; type: ADME, Microsome
Summary of the method: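 Compound incubated with human liver microsomes plus an NADPH-generating system. Log % of compound recovered (100% at 0 min) was plotted against incubation time and fitted to a monoexponential decay. Controls were boiled microsomes, or microsomes without NADPH-GS, at 37 °C for 60 min.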

[13] = test system: A549; experiment: Cytotoxicity against human A549 cells assessed as inhibition of cell growth measured after 48 hrs by MTT assay; type: functional, cell-based; settings: A549, 48 h
[14] = test system: KYSE-520 cell line; experiment: Induction of apoptosis in human KYSE520 cells assessed as increase in apoptotic cells at 3 to 10 uM after 72 hrs by Annexin V-FITC/PI staining based flow cytometry method; type: functional, cell-based; settings: dose 3-10 µM
Summary of the method: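 KYSE-520 cells were treated at 3 and 10 μM for 72 h, then analysed by flow cytometry after Annexin V/PI dual staining.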

[15] = test system: HL-60; experiment: Induction of autophagy in human HL-60 cells assessed as increase in LC3-II protein level at 10 uM in presence of chloroquine […] by Immunoblotting analysis; type: functional, cell-based
[16] = target: Tubulin (Homo sapiens) (UniProt P68371+Q9H4B7+P0DPH7+P68366+Q13509+Q71U36+P04350+Q3ZCM7+P07437+P68363+Q9BQE3+Q6PEY2+Q13885+Q9BVA1+Q9BUF5); experiment: Binding affinity to microtubule polymerization (unknown origin) assessed as formation of microtubule at 27.5 uM measured for 2 hrs by plate reader method; type: protein-complex assay
Summary of the method: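 25 μM tubulin in GAB buffer with compound at 27.5 μM or DMSO vehicle; podophyllotoxin 27.5 μM as destabiliser control. Polymerisation started by raising temperature from 4 to 37 °C at time 0; microtubule formation followed as absorbance increase over time.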

[17] = test system: HL-60; experiment: Induction of autophagy in human HL-60 cells assessed as increase in p62 protein level at 10 uM […] by Immunoblotting analysis; type: functional, cell-based
[18] = test system: OE33; experiment: Cytotoxicity against human OE33 cells assessed as inhibition of cell growth measured after 72 hrs by MTT assay; type: functional, cell-based; settings: OE33, 72 h
Summary of the method: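 Oesophageal adenocarcinoma lines were exposed to at least 8 increasing concentrations for 72 h. Viability was measured by MTT. IC50 is the mean ± SD of at least three independent experiments.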

[19] = test system: HeLa; experiment: Induction of morphological changes in human HeLa cells assessed as golgi complex fragmentation at 10 uM incubated for 3 hrs by phalloidin staining based laser scanning confocal microscopic analysis; type: functional, cell-based
Summary of the method: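 HeLa cells in growth medium were treated at 1 or 10 μM, with BafA1 300 nM as reference, for 3 h. Cells were fixed in 4% PFA, stained with anti-GM130 for the Golgi and AF647-phalloidin for actin, and imaged by laser scanning confocal microscopy.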

[20] = Cytotoxicity against human Primary oral epithelial cells assessed as inhibition of cell growth measured after 24 hrs by neutral red uptake assay; type: toxicity, cell-based
Summary of the method: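 Neutral red uptake viability test. NIH3T3 fibroblasts or primary human oral epithelial cells were exposed to compound at 0.1 to 120 μM. EC50 was derived, with SD below 5%.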

[21] = Cytotoxicity against human TR146 cells assessed as reduction in cell viability measured after 48 hrs by alamar blue viability assay; type: functional, cell-based; settings: TR146, 48 h; summary of the method: as §1
[22] = Mutagenicity in Salmonella typhimurium TA100 in presence of rat liver S9 fraction at 0.3 to 60 uM by AMES test; type: toxicity, subcellular; settings: salmonella enterica subsp. enterica serovar typhimurium, s9, 60 µM; dose 0.3-60 µM

Sequence of Nuclear factor NF-kappa-B complex (Homo sapiens) (P19838 whole entry, looked up): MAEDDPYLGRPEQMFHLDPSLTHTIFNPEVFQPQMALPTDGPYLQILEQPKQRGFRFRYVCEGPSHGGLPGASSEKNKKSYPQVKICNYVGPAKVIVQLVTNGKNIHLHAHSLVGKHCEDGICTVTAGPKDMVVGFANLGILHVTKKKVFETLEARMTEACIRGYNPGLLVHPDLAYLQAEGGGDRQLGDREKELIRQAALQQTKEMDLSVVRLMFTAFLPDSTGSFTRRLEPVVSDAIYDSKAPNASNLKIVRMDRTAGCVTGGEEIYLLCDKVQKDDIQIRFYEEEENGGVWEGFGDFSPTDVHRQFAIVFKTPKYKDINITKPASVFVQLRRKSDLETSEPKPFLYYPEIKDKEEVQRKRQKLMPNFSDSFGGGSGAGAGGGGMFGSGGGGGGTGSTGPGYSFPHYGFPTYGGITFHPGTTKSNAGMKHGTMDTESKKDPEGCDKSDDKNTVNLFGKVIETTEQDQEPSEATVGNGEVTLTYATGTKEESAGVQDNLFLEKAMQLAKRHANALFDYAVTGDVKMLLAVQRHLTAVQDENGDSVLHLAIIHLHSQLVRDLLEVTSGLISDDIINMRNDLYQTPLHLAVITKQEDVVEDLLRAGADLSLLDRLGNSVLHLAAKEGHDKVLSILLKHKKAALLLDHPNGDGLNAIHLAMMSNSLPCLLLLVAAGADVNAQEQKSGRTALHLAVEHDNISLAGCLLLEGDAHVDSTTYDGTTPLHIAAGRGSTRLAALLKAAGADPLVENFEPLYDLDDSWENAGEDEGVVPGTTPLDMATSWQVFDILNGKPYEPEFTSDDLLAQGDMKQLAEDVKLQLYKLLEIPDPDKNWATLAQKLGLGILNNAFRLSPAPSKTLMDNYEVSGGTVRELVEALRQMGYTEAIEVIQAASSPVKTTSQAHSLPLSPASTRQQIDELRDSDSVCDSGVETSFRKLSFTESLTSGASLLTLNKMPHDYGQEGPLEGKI
Sequence of Nuclear factor NF-kappa-B complex (Homo sapiens) (Q00653 whole entry, looked up): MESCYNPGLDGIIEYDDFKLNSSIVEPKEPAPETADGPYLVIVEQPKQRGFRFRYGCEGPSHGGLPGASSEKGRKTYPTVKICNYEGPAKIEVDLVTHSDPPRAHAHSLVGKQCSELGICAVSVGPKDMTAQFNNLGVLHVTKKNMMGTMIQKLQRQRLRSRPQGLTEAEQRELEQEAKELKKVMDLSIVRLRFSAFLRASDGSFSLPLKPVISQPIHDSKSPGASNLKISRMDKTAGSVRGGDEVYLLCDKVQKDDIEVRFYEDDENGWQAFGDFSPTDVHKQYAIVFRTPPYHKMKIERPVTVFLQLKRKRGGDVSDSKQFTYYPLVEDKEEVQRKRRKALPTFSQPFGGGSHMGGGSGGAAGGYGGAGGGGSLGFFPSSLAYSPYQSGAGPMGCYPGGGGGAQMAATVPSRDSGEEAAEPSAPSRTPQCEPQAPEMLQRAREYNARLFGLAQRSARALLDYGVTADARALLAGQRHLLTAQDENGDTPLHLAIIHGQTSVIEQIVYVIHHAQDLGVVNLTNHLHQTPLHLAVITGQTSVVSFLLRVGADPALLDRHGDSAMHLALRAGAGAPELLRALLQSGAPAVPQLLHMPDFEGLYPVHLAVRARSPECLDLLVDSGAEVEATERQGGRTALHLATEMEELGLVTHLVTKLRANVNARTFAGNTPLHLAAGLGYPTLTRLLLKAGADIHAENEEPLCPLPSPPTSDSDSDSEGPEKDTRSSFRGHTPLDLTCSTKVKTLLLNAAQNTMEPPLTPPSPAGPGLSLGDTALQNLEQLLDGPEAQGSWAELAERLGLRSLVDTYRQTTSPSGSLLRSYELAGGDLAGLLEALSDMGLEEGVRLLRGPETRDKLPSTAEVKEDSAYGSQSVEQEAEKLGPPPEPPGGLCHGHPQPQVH
Sequence of Nuclear factor NF-kappa-B complex (Homo sapiens) (Q04206 whole entry, looked up): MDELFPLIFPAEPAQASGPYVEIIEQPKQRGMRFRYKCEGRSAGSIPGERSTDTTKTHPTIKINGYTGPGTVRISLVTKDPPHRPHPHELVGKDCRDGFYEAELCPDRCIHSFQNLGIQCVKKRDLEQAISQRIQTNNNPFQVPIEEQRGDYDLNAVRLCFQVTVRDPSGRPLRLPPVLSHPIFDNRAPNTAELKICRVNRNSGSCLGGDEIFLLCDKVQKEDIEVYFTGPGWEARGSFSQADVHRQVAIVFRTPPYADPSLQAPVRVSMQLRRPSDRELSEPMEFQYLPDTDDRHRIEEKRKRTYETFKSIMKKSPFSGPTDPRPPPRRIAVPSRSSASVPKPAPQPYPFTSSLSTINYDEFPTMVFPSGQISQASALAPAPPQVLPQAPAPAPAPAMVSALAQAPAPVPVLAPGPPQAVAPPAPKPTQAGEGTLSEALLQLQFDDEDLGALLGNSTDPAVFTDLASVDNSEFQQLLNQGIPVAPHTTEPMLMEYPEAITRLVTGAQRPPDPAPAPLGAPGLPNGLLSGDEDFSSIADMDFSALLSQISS

Row | Compound | Activity [1] | Activity [2] | Activity [3] | Activity [4] | Activity [5] | Activity [6] | IC50 [7] [nM] | Activity [8] | inhibition [9] | Activity [10] | IC50 [11] [nM] | half-life [12] [h] | IC50 [13] [nM] | Activity [14] | Activity [15] | Activity [16] | Activity [17] | IC50 [18] [nM] | Activity [19] | EC50 at 24 h [20] [nM] | other results
1 | CN1CCN(C(=O)OC2=C(c3cccc4ncccc34)Oc3cc4ccccc4cc3-n3cccc32)CC1 | Non-Toxic | Active | Active | >=70% | Non-Toxic | Active | 3600 | Active | Active | Active | 130 | 0.513 | 774 | Active | Active | Active | Active | 400 | Active | 45000 | IC50 [21]: 880 nM; Activity [22]: Non-Toxic
2 | O=C(OC1=C(c2cccc3ncccc23)Oc2cc3ccccc3cc2-n2cccc21)C1CCNCC1 | Non-Toxic | Active | Active | >=70% | Non-Toxic | Active | 1680 | Active | Active | Active | 2000 | 1.52 | 6150 | Active | Active | Active | Active | 1930 | Active | 45000 | IC50 [21]: 4500 nM; Activity [22]: Non-Toxic
